# The source made the active and inactive calls. The rule behind the calls is not given here.
# Columns and labels:
# [1] = Displacement of [3H]ketanserin from 5-HT2 in pig cerebral cortex; assay type: tissue-based, Sus scrofa
# [2] = Displacement of [3H]WAY100635 from 5-HT1A in pig cerebral cortex; assay type: tissue-based, Sus scrofa
# Outline: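 Porcine cortical membranes were used with selective radioligands: [3H]WAY100635 for 5-HT1A, [3H]ketanserin for 5-HT2 and [3H]prazosin for α1. Ki values were taken from two to four independent experiments, each run in triplicate.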
# D(4) dopamine receptor = target: T1, D(4) dopamine receptor (Homo sapiens, UniProt P21917); test: Displacement of [3H]spiperone from human D4.4 receptor expressed in CHO cells; assay type: cell-based
# T1 sequence (P21917 whole entry): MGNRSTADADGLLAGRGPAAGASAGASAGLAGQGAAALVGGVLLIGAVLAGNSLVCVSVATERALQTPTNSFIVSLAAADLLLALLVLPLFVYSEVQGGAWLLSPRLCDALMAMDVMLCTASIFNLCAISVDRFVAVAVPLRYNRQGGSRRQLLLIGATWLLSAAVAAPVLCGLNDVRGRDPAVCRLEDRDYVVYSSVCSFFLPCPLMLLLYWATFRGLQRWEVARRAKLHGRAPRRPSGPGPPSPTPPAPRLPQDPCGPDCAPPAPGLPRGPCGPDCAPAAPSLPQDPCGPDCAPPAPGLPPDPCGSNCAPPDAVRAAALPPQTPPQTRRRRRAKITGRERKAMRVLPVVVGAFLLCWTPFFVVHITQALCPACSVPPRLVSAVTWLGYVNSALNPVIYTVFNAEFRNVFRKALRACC
# Outline: (§1)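 Competition binding against [3H]spiperone on cloned human receptors (D2long, D2short, D3, D4.4) stably expressed in CHO cells. Ki values were taken from two to four independent experiments, each run in triplicate.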
# D(3) dopamine receptor = D(3) dopamine receptor (Homo sapiens, UniProt P35462); test: Displacement of [3H]spiperone from human D3 receptor expressed in CHO cells; assay type: cell-based; outline: as §1
# D(2) dopamine receptor [3] = target: T2, D(2) dopamine receptor (Homo sapiens, UniProt P14416); test: Displacement of [3H]spiperone from human D2long receptor expressed in CHO cells; assay type: cell-based; outline: as §1
# D(2) dopamine receptor [4] = target: T2, D(2) dopamine receptor; test: Displacement of [3H]spiperone from human D2short receptor expressed in CHO cells; assay type: cell-based; outline: as §1
# D(1A) dopamine receptor = D(1A) dopamine receptor (Sus scrofa, UniProt P50130); test: Displacement of [3H]SCH23390 from D1 receptor in pig striatal membrane; assay type: cell membranes, Striatum
# Outline: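 D1 binding on porcine striatal membrane preparations, displacing the D1-selective antagonist [3H]SCH23390. Ki values were taken from two to four independent experiments, each run in triplicate.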
# [5] = target: T3, D(4) dopamine receptor (Homo sapiens) (UniProt P21917); test: Partial agonist activity at human D4.4 receptor expressed in CHO10001 cells assessed as [3H]thymidine incorporation preincubated at 63 nM for 20 hrs before [3H]thymidine addition by mitogenesis assay; assay type: cell-based
# T3 sequence (whole entry): T1 sequence (P21917 whole entry)
# [6] = target: T3, D(4) dopamine receptor (Homo sapiens); test: Antagonist activity at human D4.4 receptor expressed in CHO10001 cells assessed as [3H]thymidine incorporation preincubated at 63 nM for 20 hrs before [3H]thymidine addition by mitogenesis assay; assay type: cell-based
# Chain of D(3) dopamine receptor (P35462 whole entry): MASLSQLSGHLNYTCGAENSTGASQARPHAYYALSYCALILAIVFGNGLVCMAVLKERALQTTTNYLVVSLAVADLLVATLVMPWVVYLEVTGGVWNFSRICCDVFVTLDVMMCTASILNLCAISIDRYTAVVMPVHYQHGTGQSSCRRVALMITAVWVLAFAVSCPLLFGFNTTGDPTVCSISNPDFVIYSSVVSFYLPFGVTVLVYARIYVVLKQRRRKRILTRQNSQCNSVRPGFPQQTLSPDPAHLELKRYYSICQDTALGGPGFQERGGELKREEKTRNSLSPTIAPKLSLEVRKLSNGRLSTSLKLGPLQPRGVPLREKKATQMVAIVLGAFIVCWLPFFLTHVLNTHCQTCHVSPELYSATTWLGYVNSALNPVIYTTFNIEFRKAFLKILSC
# T2 sequence (P14416 whole entry): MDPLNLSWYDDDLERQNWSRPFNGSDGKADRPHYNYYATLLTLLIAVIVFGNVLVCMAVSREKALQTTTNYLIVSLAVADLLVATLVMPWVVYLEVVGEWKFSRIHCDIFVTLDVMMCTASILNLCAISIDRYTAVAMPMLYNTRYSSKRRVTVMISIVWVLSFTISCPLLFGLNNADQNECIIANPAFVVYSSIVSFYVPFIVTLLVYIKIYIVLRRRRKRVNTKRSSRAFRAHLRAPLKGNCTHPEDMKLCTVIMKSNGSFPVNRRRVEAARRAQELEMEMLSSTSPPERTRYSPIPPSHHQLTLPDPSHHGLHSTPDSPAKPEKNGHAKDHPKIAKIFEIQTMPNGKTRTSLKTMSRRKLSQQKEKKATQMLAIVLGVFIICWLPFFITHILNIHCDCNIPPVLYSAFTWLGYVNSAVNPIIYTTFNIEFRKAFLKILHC
# Chain of D(1A) dopamine receptor (P50130 whole entry): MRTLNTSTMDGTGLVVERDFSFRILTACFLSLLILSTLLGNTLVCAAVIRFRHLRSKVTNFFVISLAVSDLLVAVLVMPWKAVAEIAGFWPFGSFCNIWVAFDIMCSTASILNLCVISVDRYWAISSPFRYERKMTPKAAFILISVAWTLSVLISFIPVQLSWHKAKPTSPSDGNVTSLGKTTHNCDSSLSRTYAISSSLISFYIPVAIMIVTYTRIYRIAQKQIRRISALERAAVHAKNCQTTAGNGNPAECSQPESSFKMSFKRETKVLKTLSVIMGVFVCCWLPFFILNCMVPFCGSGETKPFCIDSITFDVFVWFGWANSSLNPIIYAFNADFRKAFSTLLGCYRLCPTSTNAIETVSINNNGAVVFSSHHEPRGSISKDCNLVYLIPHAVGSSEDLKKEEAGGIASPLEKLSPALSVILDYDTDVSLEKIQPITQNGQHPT
Structure (SMILES),Ki [1],Ki [2],Ki (D(4) dopamine receptor),Ki (D(3) dopamine receptor),Ki (D(2) dopamine receptor [3]),Ki (D(2) dopamine receptor [4]),Ki (D(1A) dopamine receptor),Activity [5],Activity [6]
COc1ccccc1N1CCN(Cc2cn(CCOCCOCCOCCF)nn2)CC1,18 µM,770 nM,680 nM,7.6 µM,8300 nM,4700 nM,60 µM,–,–
COc1ccccc1N1CCN(Cc2cn([C@@H]3O[C@H](CO)[C@@H](O)[C@H](O)[C@H]3F)nn2)CC1,38 µM,12000 nM,500 nM,17 µM,23000 nM,42000 nM,54 µM,–,–
COc1ccccc1N1CCN(Cc2cn(CCOCCF)nn2)CC1,27 µM,240 nM,23 nM,1.7 µM,1600 nM,750 nM,–,–,–
COc1ccccc1N1CCN(Cc2cn(-c3ccc(OCCCOCCF)cc3)nn2)CC1,9 µM,480 nM,16 nM,2.9 µM,440 nM,770 nM,3.6 µM,–,–
COc1ccccc1N1CCN(Cc2cn(-c3ccc(OCCF)cc3)nn2)CC1,10 µM,420 nM,14 nM,17 µM,1600 nM,18000 nM,45 µM,27%,–
COc1ccccc1N1CCN(Cc2cn(-c3ccc(OCCOCCOCCF)cc3)nn2)CC1,8.2 µM,560 nM,100 nM,0.2 µM,2700 nM,2900 nM,43 µM,–,–
COc1ccccc1N1CCN(Cc2cn(-c3ccc(OCCCF)cc3)nn2)CC1,–,420 nM,5.1 nM,2.8 µM,340 nM,520 nM,38 µM,–,Active
COc1ccccc1N1CCN(Cc2cn(CCOCCOCCF)nn2)CC1,23 µM,870 nM,150 nM,5.1 µM,7700 nM,3400 nM,30 µM,–,–
COc1ccccc1N1CCN(Cc2cn(CCCCCCF)nn2)CC1,6.4 µM,54 nM,20 nM,0.8 µM,460 nM,560 nM,26 µM,–,–
COc1ccccc1N1CCN(Cc2cn([C@@H]3O[C@H](CF)[C@@H](O)[C@H](O)[C@H]3O)nn2)CC1,–,18000 nM,340 nM,–,24000 nM,51000 nM,77 µM,–,–
COc1ccccc1N1CCN(Cc2cn(-c3ccc(OCCCOC4O[C@H](CO)[C@@H](O)[C@H](O)[C@H]4F)cc3)nn2)CC1 (stereo not given in full),7.8 µM,650 nM,32 nM,5.7 µM,4100 nM,1500 nM,16 µM,–,–
